In PMC10209341 (Heliyon, 2023):
Where two headings read alike, the source gives them in different places.

Experiments:
[1] = system: HCT116 xenograft; experiment: HCT116 xenograft, initial tumor model; type: in vivo, Balb/c nude mice
In short: (§1)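 Female Balb/c nude mice, 6–8 weeks old. HCT116 cells (5 × 10^6 in 100 μL PBS) injected s.c. into the right flank. All given orally once daily. Tumour volume (0.5 × a × b²) measured every three days.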

[2] = system: HCT116 xenograft; experiment: HCT116 xenograft, medium-term tumor model; type: in vivo, Balb/c nude mice; conditions: for tumor inhibitory rate: medium-term HCT116 model
In short: as §1

[3] = system: HepG2 xenograft; experiment: HepG2 hepatoma xenograft model; type: in vivo, Balb/c nude mice
In short: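 Female Balb/c nude mice, 6–8 weeks old, carrying s.c. HepG2 xenografts. Tumours established as for the HCT116 initial model (~150 mm3). Groups: vehicle, test compound 50 mg/kg, reference drug 30 mg/kg; n = 5. Tumour volume (0.5 × a × b²) measured every three days and body weight followed. At the end of treatment, organs taken for H&E.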

[4] = system: Hep3B2.1-7 xenograft; experiment: Hep3B2.1-7 hepatoma xenograft model; type: in vivo, Balb/c nude mice; conditions: Hep3B2.1-7 model; for growth inhibition rate: terminated day 15
In short: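 Female Balb/c nude mice, 6–8 weeks old, carrying s.c. Hep3B2.1-7 xenografts. Tumours established as for the HCT116 initial model (~150 mm3). Tumour volume (0.5 × a × b²) measured every three days and body weight monitored. At the end, mice sacrificed under anaesthesia and major organs taken for H&E.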

[5] = Sub-acute toxicity study; type: in vivo, C57BL/6 mice; conditions: for body weight / deaths during the study: 25 days; for deaths during the study: female C57BL/6 mice
In short: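 Female C57BL/6 mice dosed orally for 25 days with vehicle, test compound 100 mg/kg or reference drug 40 mg/kg. Body weight and survival followed. Livers imaged and H&E stained. Plasma BUN, CREA, GLB, UREAL, ALP, AST and ALT measured (n = 3).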

[6] = system: LO2 cells; experiment: MTT assay in normal liver cells LO2; type: cell-based; conditions: Homo sapiens, L02, 72 h, read-out: IC50, viability of normal liver cells LO2
[7] = system: LO2 cells; experiment: Microscopy imaging of cell morphology; type: cell-based; conditions: 48 h
In short: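 LO2 cells exposed 48 h to test compound or reference drug and imaged by microscopy. Scored features were apoptotic bodies and ballooned cell membranes typical of pyroptosis.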

[8] = system: N-GSDME and cleaved-caspase3 in HCT116, Hep3B2.1-7 and HepG2 cells; experiment: Western blot of pyroptosis-related proteins; type: cell-based; conditions: 48 h
In short: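 HCT116, Hep3B2.1-7 and HepG2 cells treated 48 h with graded concentrations of test compound or reference drug, then lysed in RIPA. 100 μg protein run on 10% SDS-PAGE and blotted to nitrocellulose. Probed for GSDME, N-GSDME, caspase-3 and cleaved caspase-3, with ECL detection. Bands quantified as ratio to GAPDH; three independent experiments.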

[9] = system: HCT116, HepG2 and Hep3B2.1-7 cells; experiment: Cellular ROS level by flow cytometry; type: cell-based; conditions: 48 h, DCFH-DA
In short: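 Cells seeded at 3 × 10^4 per well in 6-well plates and grown 24 h, then exposed 48 h to graded concentrations of test compound or reference drug. Intracellular ROS stained with DCFH-DA (ROS assay kit), read by flow cytometry and quantified. DCFH-DA-stained HCT116 cells were also viewed by inverted fluorescence microscopy.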

[10] = system: HCT116 cells; experiment: Rescue of Lenvatinib-induced pyroptosis in pretreated HCT116 cells; type: cell-based; conditions: then stimulated with Lenvatinib
[11] = molecular target: VEGFR1 (Homo sapiens, UniProt P17948); experiment: Kinase inhibition assay; type: biochemical
In short: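 Kinase activity tested by a contract provider over a gradient of test-compound concentrations. IC50 derived by fitting the concentration–response data.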

[12] = molecular target: VEGFR2 (Homo sapiens, UniProt P35968); experiment: Kinase inhibition assay; type: biochemical
In short: (§2)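 Run by an outside contract provider as part of a panel covering VEGFR1-3, FGFR1-4 and PDGFR. Test compound was tested across a gradient of concentrations, and IC50 was calculated from the resulting concentration-response data.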

[13] = molecular target: VEGFR3 (Homo sapiens, UniProt P35916); experiment: Kinase inhibition assay; type: biochemical
In short: as §2

[14] = system: HUVECs; experiment: MTT assay in HUVECs; type: cell-based; conditions: Homo sapiens, HUVEC, 48 h
[15] = system: VEGF165-induced HUVECs; experiment: EdU incorporation assay in HUVECs; type: cell-based
In short: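 HUVECs were kept in medium with 10% FBS at 37 °C and 5% CO2, then plated at 1 × 10^4 cells/well in 96-well plates. Cells received a range of test-compound concentrations or solvent control and were stained with an EdU proliferation kit plus Hoechst 33342. Under a fluorescence microscope, the read-out was the ratio of EdU-positive to Hoechst-positive cells. Values are mean ± SD from three independent experiments.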

[16] = system: HUVECs; experiment: Wound healing; type: cell-based; conditions: 1.25 μM, 24 h
In short: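 HUVEC monolayers in 6-well plates were scratch-wounded, washed with PBS and treated with test compound (1.25 μM). Wounds were photographed under a microscope after 24 h. Values are mean ± SD from three independent experiments.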

[17] = system: HUVECs; experiment: Transwell invasion assay of HUVECs; type: cell-based; conditions: 1.25 μM, 24 h
In short: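 HUVECs (4 × 10^4) in growth-factor-free ECM medium went into Matrigel-coated transwell upper chambers; the lower chamber held ECM with growth factors. Test compound (1.25 μM) or DMSO was added to the upper cells for 24 h. Non-invading cells were scraped off, and invaded cells were fixed in 4% paraformaldehyde, stained with crystal violet and photographed. Values are mean ± SD, n = 3.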

[18] = system: HUVECs; experiment: HUVEC tube formation assay; type: cell-based; conditions: 3 μM, 6 h
In short: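 Wells were pre-chilled, coated with Matrigel and polymerised at 37 °C for 1 h. HUVECs in ECM medium were seeded on the Matrigel at 2 × 10^4 cells/well together with test compound (3 μM). After 6 h, tube formation was observed by microscopy. Values are mean ± SD from three independent experiments.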

[19] = system: transgenic zebrafish embryos; experiment: Angiogenesis in flk:eGFP transgenic zebrafish; type: in vivo; conditions: 3 μM, 16 h
[20] = system: VEGFR2 phosphorylation; experiment: Western blot of VEGF-induced phosphorylation in HUVECs; type: cell-based; conditions: 3.3 μM
In short: (§3)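 HUVEC lysates made in RIPA buffer and protein measured by BCA. 100 μg protein run on 10% SDS-PAGE and transferred to nitrocellulose. Membranes blocked 2 h in TBST with 5% milk, then primary antibody overnight at 4 °C and secondary 1 h at room temperature. Bands detected by ECL.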

[21] = system: STAT3 phosphorylation; experiment: as above; type: cell-based; conditions: 1.0 μM
In short: as §3

[22] = system: ERK phosphorylation; experiment: as above; type: cell-based; conditions: 0.3 μM
In short: as §3

[23] = system: HepG2, Hepa3B2.1-7 and HCT116 cells; experiment: MTT and crystal violet; type: cell-based; conditions: MTT and crystal violet staining, time- and dose-dependent
In short: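 MTT: cells (2–5 × 10^3 per well) attached 24 h, then given graded concentrations of test compound (in DMSO): 6 days for liver cancer lines, 3 days for HCT116, and various times. MTT (5 mg/mL) added for 4 h; formazan dissolved in DMSO and absorbance read at 570 nm. Colony assay: 1.5 × 10^3 cells per well treated 10 days, fixed in 4% PFA 20 min, stained with 0.5% crystal violet 10 min, counted. Three independent experiments.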

[24] = system: tumor tissues; experiment: Immunohistochemistry of xenograft tumor tissues; type: in vivo, Balb/c nude mice; conditions: vs controls
In short: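 At the end of xenograft treatment, mice sacrificed under anaesthesia and tumours excised. Tumour sections stained by immunohistochemistry for Ki67 (proliferation) and CD31 (microvessels), plus TUNEL for apoptotic cells. Imaged at ×20.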

Chain of VEGFR3 (P35916 25-1363): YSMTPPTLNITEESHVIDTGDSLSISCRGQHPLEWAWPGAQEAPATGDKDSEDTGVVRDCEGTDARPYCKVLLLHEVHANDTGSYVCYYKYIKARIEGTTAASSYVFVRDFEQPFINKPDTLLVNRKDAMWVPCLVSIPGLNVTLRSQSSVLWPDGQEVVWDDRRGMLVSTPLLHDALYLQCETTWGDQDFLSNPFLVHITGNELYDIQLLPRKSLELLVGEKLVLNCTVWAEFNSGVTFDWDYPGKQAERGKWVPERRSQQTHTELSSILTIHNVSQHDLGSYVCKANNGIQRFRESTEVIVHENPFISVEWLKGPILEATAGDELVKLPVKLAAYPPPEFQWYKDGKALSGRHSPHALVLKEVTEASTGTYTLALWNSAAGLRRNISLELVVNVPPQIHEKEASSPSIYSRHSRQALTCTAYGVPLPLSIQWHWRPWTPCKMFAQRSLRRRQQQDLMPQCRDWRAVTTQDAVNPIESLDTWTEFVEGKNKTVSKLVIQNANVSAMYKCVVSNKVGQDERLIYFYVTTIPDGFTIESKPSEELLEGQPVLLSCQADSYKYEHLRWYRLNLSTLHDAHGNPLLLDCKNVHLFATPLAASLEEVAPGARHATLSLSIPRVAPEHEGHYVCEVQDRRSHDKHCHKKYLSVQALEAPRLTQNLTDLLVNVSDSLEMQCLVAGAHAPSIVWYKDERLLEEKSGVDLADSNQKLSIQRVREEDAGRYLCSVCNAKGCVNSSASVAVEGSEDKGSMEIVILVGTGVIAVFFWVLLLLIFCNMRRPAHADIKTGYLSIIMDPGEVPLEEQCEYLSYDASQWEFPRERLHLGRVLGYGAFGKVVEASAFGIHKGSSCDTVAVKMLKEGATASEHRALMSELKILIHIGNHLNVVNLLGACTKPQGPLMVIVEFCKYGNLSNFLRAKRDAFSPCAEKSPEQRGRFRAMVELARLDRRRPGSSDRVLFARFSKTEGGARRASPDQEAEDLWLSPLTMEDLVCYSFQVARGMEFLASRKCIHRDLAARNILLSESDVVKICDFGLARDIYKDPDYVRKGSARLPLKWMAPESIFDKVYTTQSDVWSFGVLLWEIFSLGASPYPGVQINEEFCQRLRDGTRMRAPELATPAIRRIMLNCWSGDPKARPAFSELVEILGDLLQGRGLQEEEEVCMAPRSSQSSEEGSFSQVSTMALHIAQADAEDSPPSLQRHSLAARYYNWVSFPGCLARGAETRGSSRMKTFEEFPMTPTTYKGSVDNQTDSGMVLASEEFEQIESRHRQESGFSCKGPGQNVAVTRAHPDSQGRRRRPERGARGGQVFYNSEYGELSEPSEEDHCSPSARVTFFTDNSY
Chain of VEGFR1 (P17948 27-1338): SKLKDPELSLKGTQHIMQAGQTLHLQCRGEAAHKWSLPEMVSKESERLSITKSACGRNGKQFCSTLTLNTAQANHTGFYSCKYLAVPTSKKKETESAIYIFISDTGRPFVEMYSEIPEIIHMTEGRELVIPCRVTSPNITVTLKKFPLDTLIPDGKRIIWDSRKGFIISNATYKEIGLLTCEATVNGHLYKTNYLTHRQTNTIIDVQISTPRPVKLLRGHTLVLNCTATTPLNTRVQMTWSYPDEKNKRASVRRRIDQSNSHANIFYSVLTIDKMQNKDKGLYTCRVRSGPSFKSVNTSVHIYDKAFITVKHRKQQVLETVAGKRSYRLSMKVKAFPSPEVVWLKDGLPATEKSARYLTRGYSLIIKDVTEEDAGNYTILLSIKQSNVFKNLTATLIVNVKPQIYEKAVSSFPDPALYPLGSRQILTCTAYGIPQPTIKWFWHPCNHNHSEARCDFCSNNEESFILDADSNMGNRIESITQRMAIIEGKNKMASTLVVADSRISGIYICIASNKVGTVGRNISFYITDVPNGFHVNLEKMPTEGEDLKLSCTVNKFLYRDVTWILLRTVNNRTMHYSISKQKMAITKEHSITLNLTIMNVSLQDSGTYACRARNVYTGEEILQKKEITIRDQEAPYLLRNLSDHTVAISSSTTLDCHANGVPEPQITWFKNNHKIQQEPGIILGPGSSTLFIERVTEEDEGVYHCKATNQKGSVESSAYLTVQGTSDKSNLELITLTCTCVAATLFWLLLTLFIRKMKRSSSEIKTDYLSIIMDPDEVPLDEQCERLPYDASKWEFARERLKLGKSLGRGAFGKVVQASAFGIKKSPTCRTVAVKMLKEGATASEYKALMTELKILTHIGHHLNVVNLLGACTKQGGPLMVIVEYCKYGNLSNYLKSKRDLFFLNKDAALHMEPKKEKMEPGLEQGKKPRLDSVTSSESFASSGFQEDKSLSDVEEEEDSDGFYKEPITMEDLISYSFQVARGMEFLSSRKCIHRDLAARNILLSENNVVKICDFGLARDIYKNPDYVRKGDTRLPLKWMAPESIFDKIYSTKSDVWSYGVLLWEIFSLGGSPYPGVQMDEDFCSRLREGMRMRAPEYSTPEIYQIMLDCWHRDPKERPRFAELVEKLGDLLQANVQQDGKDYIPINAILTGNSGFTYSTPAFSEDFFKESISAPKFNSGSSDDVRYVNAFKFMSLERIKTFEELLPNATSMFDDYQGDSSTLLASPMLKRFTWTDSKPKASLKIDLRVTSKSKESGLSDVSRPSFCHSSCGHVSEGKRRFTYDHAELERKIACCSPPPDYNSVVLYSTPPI
Chain of VEGFR2 (P35968 20-1356): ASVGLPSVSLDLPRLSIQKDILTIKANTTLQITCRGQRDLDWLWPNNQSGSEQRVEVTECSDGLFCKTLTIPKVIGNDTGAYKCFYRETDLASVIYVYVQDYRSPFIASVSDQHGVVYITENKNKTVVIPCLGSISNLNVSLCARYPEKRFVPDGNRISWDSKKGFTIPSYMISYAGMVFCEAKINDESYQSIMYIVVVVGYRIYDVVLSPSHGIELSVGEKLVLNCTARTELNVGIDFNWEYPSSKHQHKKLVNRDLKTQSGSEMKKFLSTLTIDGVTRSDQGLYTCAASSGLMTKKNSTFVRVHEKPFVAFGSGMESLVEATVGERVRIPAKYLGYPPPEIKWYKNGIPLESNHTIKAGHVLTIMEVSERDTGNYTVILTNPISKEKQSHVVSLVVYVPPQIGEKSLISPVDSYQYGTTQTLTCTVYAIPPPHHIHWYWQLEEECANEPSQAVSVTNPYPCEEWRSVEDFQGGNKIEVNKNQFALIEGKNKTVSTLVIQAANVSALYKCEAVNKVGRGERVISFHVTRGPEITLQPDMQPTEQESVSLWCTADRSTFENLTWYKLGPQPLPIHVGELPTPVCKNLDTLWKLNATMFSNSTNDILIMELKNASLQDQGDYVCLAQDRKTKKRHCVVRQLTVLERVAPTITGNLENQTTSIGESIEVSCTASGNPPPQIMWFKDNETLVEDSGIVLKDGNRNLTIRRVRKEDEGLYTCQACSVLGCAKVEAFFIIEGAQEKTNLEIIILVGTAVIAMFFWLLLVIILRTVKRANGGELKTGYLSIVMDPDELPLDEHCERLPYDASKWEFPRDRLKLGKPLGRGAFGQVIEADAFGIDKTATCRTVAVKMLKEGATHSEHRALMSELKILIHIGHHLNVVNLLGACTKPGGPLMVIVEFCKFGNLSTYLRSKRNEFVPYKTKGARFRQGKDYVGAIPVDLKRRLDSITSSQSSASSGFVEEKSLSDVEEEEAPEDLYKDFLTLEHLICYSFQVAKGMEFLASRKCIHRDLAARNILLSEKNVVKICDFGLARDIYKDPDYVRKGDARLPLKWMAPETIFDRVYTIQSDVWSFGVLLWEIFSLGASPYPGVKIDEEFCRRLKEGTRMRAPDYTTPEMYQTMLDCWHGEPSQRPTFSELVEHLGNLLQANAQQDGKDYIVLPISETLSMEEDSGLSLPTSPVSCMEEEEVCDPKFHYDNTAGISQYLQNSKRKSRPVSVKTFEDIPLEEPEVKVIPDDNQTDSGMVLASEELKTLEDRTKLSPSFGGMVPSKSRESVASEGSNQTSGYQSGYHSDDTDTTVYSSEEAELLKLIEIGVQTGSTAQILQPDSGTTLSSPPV

SMILES: COc1cc2nccc(Oc3ccc(NC(=O)NC4CC4)c(Cl)c3)c2cc1C(N)=O [Lenvatinib, reference compound]
- body weight ([1]; 5 mg/kg): lower body weights than ZLF-095-treated group
- tumor inhibitory rate ([1]; 5 mg/kg oral once daily): 76.8%
- body weight ([2]; medium-term (metaphase) HCT116 model, 5 mg/kg): lower body weights than ZLF-095-treated group
- tumor inhibitory rate ([2]; 5 mg/kg oral once daily): 66.5%
- body weight / lethality ([3]; 30 mg/kg, after 16 days): marked loss of body weight led to death in mice
- body weight ([4]; 30 mg/kg, day 15): sustained weight loss
- growth inhibition rate ([4]; 30 mg/kg): 78.1%
- levels of ALP ([5]; 40 mg/kg oral): notably increased
- levels of AST and ALT ([5]; 40 mg/kg oral): decreased
- liver images and H&E ([5]; 40 mg/kg oral): focal necrosis and significant inflammatory cell infiltration
- body weight ([5]; 40 mg/kg oral): obvious body weight loss
- deaths during the study ([5]; 40 mg/kg oral): 5/5
- IC50 [6]: 14 µM
- cell morphology (pyroptosis) [7]: large bubbles bulging from the cell membrane
- cleaved-caspase3 / caspase3 activation [8]: obviously up‐regulated
- expression of N-GSDME [8]: obviously up‐regulated
- intracellular ROS levels [9]: significantly increased

SMILES: CC(=O)N[C@@H](CS)C(=O)O [NAC]
- effect on Lenvatinib-induced cell swelling / pyroptosis [10]: rescue Lenvatinib-induced pyroptosis

SMILES: COC(=O)CC[C@H](NC(=O)[C@H](CC(=O)OC)NC(=O)OCc1ccccc1)C(=O)N[C@H](C(=O)N[C@@H](CC(=O)OC)C(=O)CF)C(C)C [Z-DEVD-FMK]
- effect on Lenvatinib-induced cell swelling / pyroptosis [10]: abolished

SMILES: COCCOCCOc1cc2nccc(Oc3ccc(NC(=O)NC4CC4)c(Cl)c3)c2cc1C(N)=O [ZLF-095, 4-(3-chloro-4-(3-cyclopropylureido)phenoxy)-7-(2-(2-methoxyethoxy)ethoxy)qui noline-6-carboxamide]
- IC50 [11]: 0.002 µM
- IC50 [12]: 0.005 µM
- IC50 [13]: 0.0007 µM
- IC50 ([14]; read-out: IC50, viability of VEGF165-induced HUVECs): 1.77 µM
- IC50 ([14]; read-out: IC50, viability of untreated HUVECs): 10.1 µM
- cell proliferation (EdU) [15]: reduced cell proliferation in VEGF165-induced HUVECs in a dose-dependent manner
- migration of HUVECs (wound healing) [16]: inhibited the migration of HUVECs slightly better than Lenvatinib
- invasion of HUVECs (transwell) [17]: significantly inhibited the invasion of HUVECs, similar to Lenvatinib
- capillary tube formation of HUVECs [18]: inhibited capillary tube formation of HUVECs
- formation of intersegmental vessels (ISV) [19]: significantly suppressed the formation of intersegmental vessels (ISV), similar to Lenvatinib
- phosphorylation of VEGFR2 induced by 50 ng/mL VEGF-165 [20]: obviously suppressed
- STAT3 phosphorylation [21]: significantly inhibited
- ERK phosphorylation [22]: significantly inhibited
- proliferation of HepG2, Hepa3B2.1-7 and HCT116 cells [23]: significantly inhibited
- tumor inhibitory rate ([1]; 5 mg/kg oral once daily): 72.7%
- tumor inhibitory rate ([1]; 15 mg/kg oral once daily): 83.9%
- tumor inhibitory rate ([2]; 5 mg/kg oral once daily): 60.7%
- tumor inhibitory rate ([2]; 15 mg/kg oral once daily): 72.5%
- body weight ([3]; 50 mg/kg, 25 days): no influence on the weight
- suppression of cancer growth ([3]; 50 mg/kg, 25 days): 75.2%
- growth inhibition rate ([4]; 30 mg/kg): 66.6%
- growth inhibition rate ([4]; 80 mg/kg): 81.5%
- gross abnormalities ([4]; dose levels up to 80 mg/kg): no gross abnormalities were observed
- expression of Ki67 in tumor tissues ([24]; immunohistochemistry): significantly decreased
- micro-vessel density of tumors (CD31) [24]: markedly decreased
- number of apoptotic cells in tumor tissues (TUNEL) [24]: increased
- liver images and H&E ([5]; 100 mg/kg oral): no visible abnormalities in the liver
- serum levels of BUN, CREA, GLB, UREAL, ALP, AST and ALT ([5]; 100 mg/kg oral): No aberrant serum levels
- deaths during the study ([5]; 100 mg/kg oral): none
- body weight ([5]; 100 mg/kg oral, vs vehicle): no significant changes in body weight
- cell morphology (pyroptosis) [7]: no such change was seen
- cleaved-caspase3 / caspase3 activation [8]: increased caspase3 activation
- expression of N-GSDME [8]: had no effect
